High-throughput results as filed in PubChem BioAssay.
A selection: hits, their analogues and other compounds. The true share with any hit is near 1.9%.
procasp3 activ – activates human procaspase-3; P42574; recombinant procaspase-3 D3A, Ac-DEVD-pNA absorbance 405 nm; activation, % at 8.5 µM; 330,000 tested, 0.11% active; AID 463141;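 active = activation above the mean of all tested compounds plus 3 SD, cut at about 21% in these data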
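material = Procaspase-3 D3A mutant | probe or stimulus = Ac-DEVD-pNA | compound = single dose, 8.5 µM nominal compound, 0.8% DMSO | timing = 1 h preincubation, 2 h reaction | measured by = 405 nm absorbance of p-nitroaniline, reads at 0 and 120 min | benchmarks = DMSO-only low control, 5 µM PC-3 D3A high control | repeats = singlicate, each compound tested once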
HIF act – HIF pathway transcriptional activation; 300,000 tested, 0.32% active; activation, % at 7.5 µM (by protocol); AID 1910; U2OS HRE-luciferase reporter, luminescence; normalized: DMSO 0%, desferrioxamine 100%;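 active = mean activation of at least 10% of the iron chelator positive control signal, with at least half of replicates also reaching 10%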
proCasp7 act – counter-screen for procaspase-3 activators: activators of human procaspase-7; recombinant procaspase-7, Ac-DEVD-pNA absorbance 405 nm; D23A/D198A/D206A triple mutant, cannot self-cleave; scale: DMSO 0, 5 µM enzyme 100; activation, % at 8.5 µM; 330,000 tested, 0.093% active; AID 463210;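 active = percent activation above the screen-wide mean plus 3 SD, cut at about 25% in these data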
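Assay system: Uncleavable procaspase-7 mutant enzyme / Input: 2 µM procaspase-7 mutant as dispensed / Dosing: single nominal 8.5 µM compound dose, 0.8% DMSO final / Timing: 1 h enzyme–compound preincubation and 2 h substrate reaction, both 25 °C / Detection: p-Nitroaniline absorbance at 405 nm, read at 0 and 120 min / Replication: singlicate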
Neddylation inh – inhibitors of human cullin neddylation; P61081+Q13564; TR-FRET cullin neddylation, biochemical; inhibition, % at 25 µM; 360,000 tested, 0.58% active; AID 651699; in the data active = inhibition above about 36%
Target sequence (P61081 whole entry, looked up): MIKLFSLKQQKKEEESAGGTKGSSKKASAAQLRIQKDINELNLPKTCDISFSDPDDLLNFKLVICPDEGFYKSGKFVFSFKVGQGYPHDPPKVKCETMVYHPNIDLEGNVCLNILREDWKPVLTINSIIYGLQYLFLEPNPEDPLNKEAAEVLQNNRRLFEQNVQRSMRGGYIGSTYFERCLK
Target sequence (Q13564 whole entry, looked up): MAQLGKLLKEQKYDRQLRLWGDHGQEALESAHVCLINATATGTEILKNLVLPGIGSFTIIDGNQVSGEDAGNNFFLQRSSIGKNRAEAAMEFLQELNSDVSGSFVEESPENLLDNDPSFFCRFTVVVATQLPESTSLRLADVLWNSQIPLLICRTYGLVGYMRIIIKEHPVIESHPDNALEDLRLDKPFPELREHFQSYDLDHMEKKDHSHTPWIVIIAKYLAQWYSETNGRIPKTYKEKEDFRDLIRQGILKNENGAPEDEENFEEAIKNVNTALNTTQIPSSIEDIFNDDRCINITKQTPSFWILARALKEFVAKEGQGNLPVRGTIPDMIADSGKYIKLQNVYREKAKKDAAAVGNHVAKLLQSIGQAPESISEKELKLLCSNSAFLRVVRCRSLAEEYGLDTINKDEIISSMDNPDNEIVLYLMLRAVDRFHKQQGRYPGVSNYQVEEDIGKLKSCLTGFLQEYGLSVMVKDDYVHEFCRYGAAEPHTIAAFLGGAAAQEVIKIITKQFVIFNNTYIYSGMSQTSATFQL
Calb FLC – affects C. albicans growth with fluconazole; C. albicans CaCi-2 + fluconazole, Alamar Blue growth, 48 h; growth inhibition, % (no concentration beside the values); 300,000 tested, 0.57% active; AID 1979;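 active = growth inhibition above about 58% in most replicates, limit read from the data, passing the limit was not always enough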;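 note: all wells also contain fluconazole at 8 µg/ml as a sub-toxic cotreatment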
FXN GAA850 act – activators of GAA850 frataxin (FXN) promoter; HEK293 lucGAA850 FXN promoter luciferase reporter, 24 h; percent of 10 µM SAHA response; activation, % at 6 µM; 360,000 tested, 0.56% active;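 active = activation above the average of all compounds screened plus 3 SD, cutoff fixed separately per campaign, cut at about 7.5% in these data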
GAA30 counter – activates GAA30 frataxin promoter, counter-screen for GAA850 activators. HEK293 lucGAA30 FXN promoter luciferase, 24 h; DMSO = 0%, 5 µM ipriflavone = 100%. activation, % at 6 µM. 1,900 tested, 66% active. shares compounds with FXN GAA850 act;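 active = mean activation above the mean of solvent-only control wells plus 3 SD, cut at about 22% in these data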;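 note: counterscreen of GAA850 promoter hits where activity marks nonselective or luminescence artifacts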
FXN GAA850 conf – confirmation of GAA850 frataxin (FXN) promoter activators; shares compounds with FXN GAA850 act; HEK293 lucGAA850 FXN promoter luciferase reporter, 24 h; 100% = activation by SAHA; activation, % at 6 µM; 1,900 tested, 86% active;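 active = mean activation above a set limit taken from the primary screen, cut at about 8% in these data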
Of the large screens only hits and unclear results are named; the others gave an inactive call (follow-up assays come after a bar, where shown).

COCCCN(C(=S)NC(=O)C12CC3CC(CC(C3)C1)C2)c1c(N)n(Cc2ccccc2)c(=O)[nH]c1=O	FXN GAA850 act 8.4 | GAA30 counter inactive | FXN GAA850 conf 8.2
COc1cc2c(cc1[N+](=O)[O-])-c1ccc([N+](=O)[O-])cc1C2=NO	none (no result: procasp3 activ, HIF act, proCasp7 act, Calb FLC)
COc1ccc(-n2ncc3c(NCc4ccco4)ncnc32)cc1	none
C[C@H]1CN([C@@H](C)CO)C(=O)CCCn2cc(nn2)CO[C@@H]1CN(C)C(=O)Nc1ccc(N2CCCCC2)cc1	none (no result: procasp3 activ, HIF act, proCasp7 act, Calb FLC)
Clc1ccc(/C=N/Nc2ncnc3nc[nH]c23)cc1	FXN GAA850 act 9.8 | GAA30 counter 109.8 | FXN GAA850 conf 49.8
CCCc1cc(C(=O)Nc2cc(C)ccc2O)no1	FXN GAA850 act 10 | GAA30 counter 91 | FXN GAA850 conf 43
COc1cccc(C(=O)/C=C2\NCCc3cc(OC)c(OC)cc32)c1	none
COCCOC(=O)c1c(C)oc2ccc(NS(=O)(=O)c3cccs3)cc12	FXN GAA850 act 8.6 | GAA30 counter inactive | FXN GAA850 conf inactive
Oc1ccc(Br)cc1CNc1cnc2ccccc2c1	none
Cc1ccc(N(C(=O)c2nsc(Cl)c2Cl)C(C(=O)NC2CCCC2)c2ccc(O)cc2)cc1C (stereo not drawn)	FXN GAA850 act 9.5 | GAA30 counter 33.6 | FXN GAA850 conf 14.0
CCOC(=O)c1c(CSC(=N)N)n(-c2ccccc2)c2cc(Br)c(OC(C)=O)cc12	FXN GAA850 act 10.1 | GAA30 counter inactive | FXN GAA850 conf 32.8
Cc1ccc(/C=C/C(=O)N2CCc3ccccc32)o1	FXN GAA850 act 11 | GAA30 counter 116 | FXN GAA850 conf 37
O=C(N/N=C/C=C/c1ccco1)c1cnccn1	none
COCCn1c(SCc2nc3ccccc3s2)nc2ccccc21	FXN GAA850 act 8.4 | GAA30 counter 99.1 | FXN GAA850 conf 31.1
CC(=O)OCC(=O)C1(O)CCC2C3CC(F)C4=CC(=O)CCC4(C)C3C(O)CC21C (stereo not drawn)	none (no result: procasp3 activ, HIF act, proCasp7 act, Calb FLC)
CC1=CC(C)=Nc2ccccc2N1	FXN GAA850 act 7.9 | GAA30 counter 79 | FXN GAA850 conf 18
CS(=O)(=O)c1ccc(C(=O)OCc2nnc(-c3ccccc3)o2)cc1[N+](=O)[O-]	FXN GAA850 act 8.5 (no result: procasp3 activ, proCasp7 act) | GAA30 counter inactive | FXN GAA850 conf 70
COC(=O)c1[nH]c2cccc(OC)c2c1NC(=O)CCN1CCC(C)CC1	none (not shown: Neddylation inh)
CCc1nc2sc(C#N)c(N)c2c2c1CCCC2	FXN GAA850 act 10.4 | GAA30 counter inactive | FXN GAA850 conf 14.2
COC(=O)N1[C@H](C)C=C[C@]1(Cc1ccccc1)C(=O)NCCCNc1ncc(C(F)(F)F)cc1Cl	FXN GAA850 act 7.8 | GAA30 counter 23 | FXN GAA850 conf 11
Cc1ccccc1/C=N/Nc1nc2ccccc2[nH]1	none
CN(c1ccc(C(=O)NCCSC(C)(C)C)cc1)S(C)(=O)=O	FXN GAA850 act 8.1 | GAA30 counter 104 | FXN GAA850 conf 30
Cc1nc2c(-c3ccc(F)cc3)cnn2c2c1CCC2	FXN GAA850 act 8.2 (not shown: Neddylation inh) | GAA30 counter 90 | FXN GAA850 conf 29
COc1ccc(OC)c2nc3c(C(=O)NCCN(C)C)cccc3nc12	FXN GAA850 act 14.8 (no result: procasp3 activ, HIF act, proCasp7 act, Calb FLC) | GAA30 counter inactive | FXN GAA850 conf 78.9
COc1ccc(N2CSC3=C(C#N)C(c4cccs4)CC(=O)N3C2)cc1 (stereo not drawn)	none
O=C(N/N=C\c1ccco1)Nc1cccc(Cl)c1	FXN GAA850 act 9.0 | GAA30 counter 102.6 | FXN GAA850 conf 37.6
COc1ccc(NS(=O)(=O)c2cc(NC(=O)CNC(=O)c3cccc(OC)c3)ccc2C)cc1	FXN GAA850 act 7.9 | GAA30 counter 32 | FXN GAA850 conf 18
CCN(CC)CCn1c2ccccc2c2nc3ccc([N+](=O)[O-])cc3cc21	FXN GAA850 act 11.1 | GAA30 counter 24.0 | FXN GAA850 conf 28.3
COCCNC(=O)c1cc(-c2cccs2)on1	HIF act 30, FXN GAA850 act 15 | GAA30 counter 145 | FXN GAA850 conf 70
Cc1ccc(N2C(=O)N3[C@H](c4ccc(F)cc4)[C@@H]4C(=O)N(C5CCCCC5)C(=O)[C@@H]4[C@]3(C)C2=O)cc1	FXN GAA850 act 13.0 | GAA30 counter inactive | FXN GAA850 conf inactive
CC1=NN(c2ccccc2)C(=O)/C1=C\C=C\c1ccccc1	FXN GAA850 act 8.6 | GAA30 counter inactive | FXN GAA850 conf 14
COc1ccc(NC(=O)C2Cc3c(-c4cccc(C(C)=O)c4)ccnc3O2)cn1 (stereo not drawn)	none (no result: procasp3 activ, HIF act, proCasp7 act, Calb FLC)
CCCC(CNC(C)=O)(C1=CCCCC1)c1ccccc1 (stereo not drawn)	none (no result: procasp3 activ, HIF act, proCasp7 act, Calb FLC)
CCOc1ccc(CCN2C(=S)N([C@@H](CC(C)C)CN3CCC[C@@H]3CN3C(=S)NC[C@@H]3Cc3ccccc3)C[C@@H]2Cc2ccc(O)cc2)cc1	none (no result: procasp3 activ, HIF act, proCasp7 act, Calb FLC, FXN GAA850 act)
COc1ccc(O)c(C(=O)c2cnc3c(c2)c(=O)[nH]c(=O)n3C)c1	none
Cc1ccc(NN2C(=O)C=C(c3ccccc3)C2=O)cc1	FXN GAA850 act 10.0 (no result: procasp3 activ, proCasp7 act) | GAA30 counter 32 | FXN GAA850 conf 28
NS(=O)(=O)c1ccc(NNC(=O)c2sccc2Cl)cc1	none
Cc1ccnc(Nc2cccnc2)n1	none (no result: procasp3 activ, HIF act, proCasp7 act, Calb FLC, FXN GAA850 act)
O=C(CSc1ncnc2c1cnn2-c1cccc(Cl)c1)NCC1CCCO1 (stereo not drawn)	none
COc1ccc(/C=N/NC(=O)c2cc3c(ccc4ccccc43)o2)cc1OC	none (not shown: procasp3 activ, HIF act, proCasp7 act, Neddylation inh)
OCC1OC(n2cnc3c(NC4CCCCC4)ncnc32)C(O)C1O (stereo not drawn)	FXN GAA850 act 9.6 | GAA30 counter 37.1 | FXN GAA850 conf 16.7
COc1ccc(-n2c(-c3cccc(C)c3[N+](=O)[O-])n[nH]c2=S)cc1	Calb FLC 73.6
O=C(NCCCCO)c1c(-c2ccccc2)oc2c1C(OCCCCCO)CCC2 (stereo not drawn)	none (no result: procasp3 activ, HIF act, proCasp7 act, Calb FLC, FXN GAA850 act)
